# From PubChem BioAssay
# A selection: hits, their analogues and other compounds. The true share with any hit is near 1.4%.
# HDAC3 inhib: HDAC3 deacetylase inhibitors, primary screen, biochemical, fluorescence, cell-free homogeneous. recombinant HDAC3, fluorogenic peptide/trypsin coupled. inhibition, % at 8.3 µM. actives 0.15% (n = 320,000); in the data active = inhibition above about 26%, passing the limit was not always enough
# Target sequence (O15379 whole entry, looked up): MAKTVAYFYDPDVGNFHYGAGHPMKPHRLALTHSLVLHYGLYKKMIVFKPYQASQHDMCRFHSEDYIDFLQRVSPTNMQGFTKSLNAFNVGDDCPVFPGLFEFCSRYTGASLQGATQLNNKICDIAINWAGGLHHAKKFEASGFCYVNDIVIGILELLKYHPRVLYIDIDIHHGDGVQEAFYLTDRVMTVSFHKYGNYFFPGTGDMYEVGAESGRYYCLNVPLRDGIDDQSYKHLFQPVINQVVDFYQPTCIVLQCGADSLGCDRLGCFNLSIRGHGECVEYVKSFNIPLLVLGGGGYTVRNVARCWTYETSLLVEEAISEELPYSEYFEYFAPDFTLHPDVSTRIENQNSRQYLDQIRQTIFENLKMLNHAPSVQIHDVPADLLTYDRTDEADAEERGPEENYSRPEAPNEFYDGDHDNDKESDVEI
# Efflux pump inh: inhibitors of Candida efflux pumps in yeast, primary screen, S. cerevisiae, Nile Red, multiplex; inhibition, % at 10 µM; S. cerevisiae Candida pump triplex; actives 0.44% (n = 330,000);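 active = plate passing quality check with inhibition over a set limit, or well fluorescence over plate mean plus 4 SD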;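 also: Nile Red retained in pooled yeast measured as flow cytometry median fluorescence; 0% = buffer negative control and 100% = Enniatin B positive control; higher means more Nile Red kept so more efflux inhibition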
# CR mimetic SO: reduction of superoxide in aged yeast, primary screen, HTS | S. cerevisiae aged cells, superoxide DHE fluorescence; hits give low values | superoxide response (% of plate mean), % at 10 µM | actives 0.18% (n = 330,000) | AID 2690, 2010;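 active = superoxide response under a set limit, about three screen SD below normal, cut at about 65% in these data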;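 also: yeast aged for seven days with compound at 30 °C before DHE staining; 100% = average MFI of all compound-treated wells on the plate with controls excluded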
# IDE act: human IDE activators in live cells, primary screen, fluorescence polarization, HEK cells, FAbeta-B substrate; AID 493087, 2011; FAbeta-B cleavage; 0% vehicle, 100% cell-free pure enzyme wells; actives 0.073% (n = 340,000); activation, % at 5.96 µM; Insulin-degrading enzyme (Homo sapiens), P14735;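 active = activation above the mean of all tested compounds plus 3 SD, set per screening campaign, cut at about 17% in these data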
# IDE inh: human IDE inhibitors in live cells, primary screen, fluorescence polarization, HEK cells, FAbetaB substrate; FAbetaB cleavage; actives 0.41% (n = 320,000); Insulin-degrading enzyme (Homo sapiens), P14735; AID 434962, 2010; inhibition, % at 5.59 µM;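 active = percent inhibition above the average of all tested compounds plus 3 SD, set per screening campaign, cut at about 16% in these data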;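 also: IDE supplied by intact live HEK cells; FP after avidin binding of uncleaved biotin substrate so inhibition keeps polarization high; 0% = DMSO wells and 100% = 60 µM reference IDE inhibitor Ii1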
# Tb MetRS inh: T. brucei MetRS inhibitors, primary screen, biochemical, luminescence | actives 0.4% (n = 360,000) | inhibition, % at 11.9 µM | AID 624268, 2012 | methionyl-tRNA synthetase (Trypanosoma brucei brucei) | purified T. brucei MetRS, ATP depletion, Kinase-Glo luminescence;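 active = inhibition above a per-plate cutoff of the control wells' mean inhibition plus 3 SD, cut at about 5.5% in these data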;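 also: 0% = DMSO wells median and 100% = median of wells with control inhibitor compound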
#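 assay system = parasite MetRS enzyme | timing = 15 min preincubation, 2 h reaction, all 25 °C | evaluation = percent inhibition relative to median high and low control wells | medium = HEPES buffer containing pyrophosphatase, BSA, spermine, DTT | compound = single dose, 11.9 µM final nominal, 0.9% final DMSO | detection = Kinase-Glo luminescence, ATP depletion format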
# Cmpd fluor yeast: flagged as fluorescent in efflux inhibitor counter-screen; shares compounds with Efflux pump inh; S. cerevisiae AD/pABC3, compound fluorescence, flow cytometry; actives 4% (n = 1,700); fluorescence ratio to DMSO, % at 10 µM;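 active = fluorescence ratio to DMSO above its plate's cutoff, the plate mean ratio plus 5 SD, cut at about 210% in these data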;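 also: unstained yeast with no Nile Red so the signal is compound autofluorescence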
# Mdr1 pump inh: inhibitors of Candida albicans Mdr1 efflux, confirmation, flow cytometry, singleplex, Cherry Pick1 set | shares compounds with Efflux pump inh | S. cerevisiae AD/CaMDR1, Nile Red efflux | inhibition, % at 10 µM | actives 1% (n = 1,700) | AID 588518, 2011; in the data active = inhibition above about 26%;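 also: 0% = DMSO vehicle and 100% = reference inhibitor; higher means more Nile Red retained so more efflux inhibition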
# Cdr2 pump inh: inhibitors of Candida albicans Cdr2 efflux pump, confirmation, S. cerevisiae AD/CaCDR2, flow cytometry, cherry pick 1, singleplex. shares compounds with Efflux pump inh. Nile Red retention. Nile Red retention ratio vs DMSO, % at 10 µM. actives 4% (n = 1,700). AID 588520, 2011; in the data active = Nile Red retention ratio vs DMSO above about 190%;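 also: higher ratio means more blocking of Cdr2 efflux of the dye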
# Cdr1 pump inh: inhibitors of Candida albicans Cdr1 efflux pump, confirmation, S. cerevisiae AD/CaCDR1, flow cytometry, cherry pick 1, singleplex; AID 588522, 2011; actives 1% (n = 1,700); Nile Red efflux; shares compounds with Efflux pump inh; inhibition, % at 10 µM;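 active = inhibition above the screen-wide mean plus twice its standard deviation, cut at about 32% in these data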
# The depositor's hits bear a star; ? = inconclusive; / = no result shown; + = active, no number.
SMILES,HDAC3 inhib,Efflux pump inh,CR mimetic SO,IDE act,IDE inh,Tb MetRS inh,Cmpd fluor yeast,Mdr1 pump inh,Cdr2 pump inh,Cdr1 pump inh
CC[n+]1ccccc1/C=C/c1ccc(N(C)C)cc1,/,/,/,-2,/,-1,/,/,/,/
C=CC[C@@H](CC(=O)N(CCO)Cc1ccccc1)C(=O)N[C@H](COC(=O)[C@@H](CC=C)Cc1ccc(F)cc1)Cc1c[nH]c2ccccc12,8,162*,107,6,4,-1,104,136*,112,135*
COc1ccc(NC(=O)CSc2nnc(Cc3cccn3C)n2CCc2ccccc2)c(OC)c1,-4,6.7*,96,7,-4,-1,79,0,91,0
c1ccc(-c2cc3nc(NCc4cccs4)nc(NCc4ccc5occc5c4)c3s2)cc1,/,/,/,/,/,0,/,/,/,/
CCOC(=O)C(C(=O)OCC)c1cc(Br)c2noc3c2c1C(=O)c1ccccc1-3,0,0.8*,113,-17,3,0,826*,1,193*,0
Cc1ccccc1OCC(=O)Nc1nnc(-c2ccncc2)s1,-1,0,95,1,2,0,101,0,114,0
Cc1ccc(-n2c(SCC(=O)Nc3ccc(N4CCOCC4)cc3)nc3ccccc3c2=O)cc1,3,9.6*,98,4,-2,0,104,0,123,0
Cc1ccc(OCC(=O)Nc2cnn(CCCC(=O)O)c2)c([N+](=O)[O-])c1,-5,3.9*,90,2,2,0,149,2,93,0
CC(C)C(=O)N1CCC2(CC1)Oc1ccc(Cl)cc1C(=O)C21CC(c2ccc(Cl)cc2)=NO1 (stereo unspecified),?,0,88,6,-1,0,103,0,121,0
COc1ccccc1C(=O)NCCc1nc2ccccc2[nH]1,-6,0,102,-3,0,1,/,/,/,/
Cc1ccc(S(=O)(=O)c2nc(Nc3ccccc3N3CCOCC3)sc2Cl)cc1,-5,7.5*,124,1,-4,0,100,0,99,0
CCN1CCN(C(C(=O)NC2CCCCC2)c2cc3ccccc3o2)CC1 (stereo unspecified),/,/,/,/,/,-1,/,/,/,/
CSCC[C@H](NC(=O)Cc1c(C)c2cc3c(C)c(C)oc3cc2oc1=O)C(=O)N[C@@H](C(=O)O)c1ccccc1,/,/,/,/,/,-1,/,/,/,/
CC[n+]1c(/C=C/c2ccc(OC)c(OC)c2)ccc2ccccc21,7,0.7*,106,2,5,0,177,0,107,0
O=C(NCCO)/C(=C\c1ccc(Br)cc1)NC(=O)c1cccs1,5,7.5*,117,4,3,0,103,0,96,0
COc1cc(Cl)c(CC(=O)c2c[nH]c3ccccc23)cc1OC,7,0,101,-2,1,2,/,/,/,/
Cc1ccc2oc(-c3ccc(NC(=O)c4ccc5c(c4)OCO5)cc3)nc2c1,1,0,97,4,3,-1,/,/,/,/
Cc1occc1C(=O)NNC(=O)c1ccccc1F,0,1.1*,104,4,6,-1,105,0,104,0
O=C(c1ccncc1)N1CCN(c2ccc(F)cc2)CC1,0,0,95,0,7,0,/,/,/,/
CC1=C(SCc2ccccc2)C(=O)c2ccccc2C1=O,/,/,/,-12,/,0,/,/,/,/
CCCCn1c(N)c(N(CC(C)C)C(=O)CN2C(=O)NC3(CC(C)CC(C)(C)C3)C2=O)c(=O)[nH]c1=O (stereo unspecified),0,0.9*,95,2,-6,0,98,0,102,0
COC(=O)[C@@]12C[C@@H](CC(=O)N3CCN(C(=O)C4CC4)CC3)C(=O)N(Cc3cccc4ccccc34)C1=CCC(C)(C)C2,/,/,/,/,/,0,/,/,/,/
COc1ccc2[nH]c3c(C)c4ccncc4c(C)c3c2c1,-1,2.8*,106,5,10,1,125,0,103,0
O=C(/C=C/c1cccs1)N1CCC2(CC1)Oc1ccc(F)cc1C(=O)C21CC(c2ccccc2)=NO1 (stereo unspecified),-2,0.6*,91,2,10,0,108,0,95,0
COc1ccc(CCn2c(=N)c(C(=O)NCc3ccco3)cc3c(=O)n4ccccc4nc32)cc1,-4,1.3*,111,-7,9,0,104,0,100,0
SMILES,HDAC3 inhib,Efflux pump inh,CR mimetic SO,IDE act,IDE inh,Tb MetRS inh,Cmpd fluor yeast,Mdr1 pump inh,Cdr2 pump inh,Cdr1 pump inh
O=C(c1ccc2c(c1)OCO2)N1CCC2(CC1)Oc1ccc(Cl)cc1C(=O)C21CC(c2ccccc2)=NO1 (stereo unspecified),2,0,89,-5,6,0,94,0,87,0
O=C(O)CCCCCCCCc1cn(CCc2c[nH]c3ccccc23)nn1,-2,0,94,4,3,0,/,/,/,/
C[C@@]12C(=O)Nc3cc(Cl)ccc3C(=O)N1[C@H]1c3cc(Cl)ccc3OC[C@@H]1[C@@H]2c1ccccc1,2,0,87,-2,3,0,97,0,102,0
C[C@H](CO)N1C[C@H](C)[C@H](CN(C)Cc2ccncc2)Oc2ccc(NC(=O)Nc3ccc(C(F)(F)F)cc3)cc2CC1=O,-9,0,84,-2,3,-1,/,/,/,/
COc1ccc(C2C(C#N)=C(N)SC(N)=C2C#N)cc1OC,16,0,97,-15,13,-1,/,/,/,/
Cc1ccnc(SCc2cn3c(C)cccc3n2)n1,5,1.1*,109,-1,-7,0,100,0,96,0
C[C@H](NC(=O)C[C@@H]1CC[C@H]2[C@@H](COC[C@H](O)CN2Cc2ccc(C(F)(F)F)cc2)O1)c1ccccc1,/,/,/,/,/,1,/,/,/,/
